From ChEMBL document CHEMBL1149705, “Synthesis and antimicrobial evaluation of new chalcones containing piperazine or 2,5-dichlorothiophene moiety” (2007)
≈ marks a conversion by molar mass, not a printed value.

system: Candida albicans; assay: Antifungal activity against Candida albicans after 48 hrs by agar well diffusion technique; assay type: functional; conditions: not given

Compound | MIC50
Cc1ccc(/C=C/C(=O)c2cc(Cl)sc2Cl)cc1 | 70 µg/mL (≈ 236 µM)
O=C(/C=C/c1ccccc1)c1cc(Cl)sc1Cl | 2.22 µg/mL (≈ 7.84 µM)
O=C(/C=C/c1ccc(Cl)cc1)c1ccc(N2CCNCC2)cc1 | 55 µg/mL (≈ 168 µM)
OC(Cn1cncn1)(Cn1cncn1)c1ccc(F)cc1F [FLUCONAZOLE] | 50 µg/mL (≈ 163 µM)
O=C(/C=C/c1ccc(Cl)cc1)c1cc(Cl)sc1Cl | 4.65 µg/mL (≈ 14.6 µM)
COc1ccc(/C=C/C(=O)c2ccc(N3CCNCC3)cc2)cc1 | 9.12 µg/mL (≈ 28.3 µM)
O=C(/C=C/c1cccc([N+](=O)[O-])c1)c1cc(Cl)sc1Cl | 5.97 µg/mL (≈ 18.2 µM)
COc1cc(/C=C/C(=O)c2ccc(N3CCNCC3)cc2)cc(OC)c1OC | 65 µg/mL (≈ 170 µM)
COc1ccc(/C=C/C(=O)c2cc(Cl)sc2Cl)cc1 | 5 µg/mL (≈ 16 µM)

system: Nakaseomyces glabratus; assay: Antifungal activity against Candida glabrata HO3 after 48 hrs by agar well diffusion technique; assay type: functional; conditions: not given

Compound | MIC50
Cc1ccc(/C=C/C(=O)c2cc(Cl)sc2Cl)cc1 | 80 µg/mL (≈ 269 µM)
O=C(/C=C/c1ccccc1)c1cc(Cl)sc1Cl | 4.65 µg/mL (≈ 16.4 µM)
O=C(/C=C/c1ccc(Cl)cc1)c1ccc(N2CCNCC2)cc1 | 60 µg/mL (≈ 184 µM)
OC(Cn1cncn1)(Cn1cncn1)c1ccc(F)cc1F [FLUCONAZOLE] | 50 µg/mL (≈ 163 µM)
O=C(/C=C/c1ccc(Cl)cc1)c1cc(Cl)sc1Cl | 40 µg/mL (≈ 126 µM)
COc1ccc(/C=C/C(=O)c2ccc(N3CCNCC3)cc2)cc1 | 16.2 µg/mL (≈ 50.4 µM)
O=C(/C=C/c1cccc([N+](=O)[O-])c1)c1cc(Cl)sc1Cl | 50 µg/mL (≈ 152 µM)
COc1cc(/C=C/C(=O)c2ccc(N3CCNCC3)cc2)cc(OC)c1OC | 60 µg/mL (≈ 157 µM)
COc1ccc(/C=C/C(=O)c2cc(Cl)sc2Cl)cc1 | 16.4 µg/mL (≈ 52.3 µM)

system: Proteus vulgaris; assay: Antibacterial activity against Proteus vulgaris at 250 ug/ml after 48 hrs by agar well diffusion technique; assay type: functional; conditions: read-out: IZ
In short: (§1)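 Cup-plate agar well diffusion on nutrient agar, set for 1–1.5 h. Cups of 10 mm were bored with a sterile cork borer, and test solution was added by sterile syringe. Plates were incubated at 37 °C for 48 h. The read-out was inhibition zone diameter in mm, graded 0–6 mild, 7–13 moderate and 14–26 efficacy. Ciprofloxacin was the standard; 10% DMSO served as solvent control.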

Compound | zone of inhibition at 250 µg/mL
Cc1ccc(/C=C/C(=O)c2cc(Cl)sc2Cl)cc1 | 9 mm
O=C(/C=C/c1ccccc1)c1cc(Cl)sc1Cl | 22 mm
O=C(/C=C/c1ccc(Cl)cc1)c1ccc(N2CCNCC2)cc1 | 16 mm
O=C(/C=C/c1ccc(Cl)cc1)c1cc(Cl)sc1Cl | 14 mm
COc1ccc(/C=C/C(=O)c2ccc(N3CCNCC3)cc2)cc1 | 14 mm
O=C(/C=C/c1cccc([N+](=O)[O-])c1)c1cc(Cl)sc1Cl | 18 mm
COc1cc(/C=C/C(=O)c2ccc(N3CCNCC3)cc2)cc(OC)c1OC | 6 mm
COc1ccc(/C=C/C(=O)c2cc(Cl)sc2Cl)cc1 | 14 mm

system: Pichia kudriavzevii; assay: Antifungal activity against Candida krusei GO3 after 48 hrs by agar well diffusion technique; assay type: functional; conditions: not given

Compound | MIC50
Cc1ccc(/C=C/C(=O)c2cc(Cl)sc2Cl)cc1 | 70 µg/mL (≈ 236 µM)
O=C(/C=C/c1ccccc1)c1cc(Cl)sc1Cl | 3.17 µg/mL (≈ 11.2 µM)
O=C(/C=C/c1ccc(Cl)cc1)c1ccc(N2CCNCC2)cc1 | 60 µg/mL (≈ 184 µM)
OC(Cn1cncn1)(Cn1cncn1)c1ccc(F)cc1F [FLUCONAZOLE] | 50 µg/mL (≈ 163 µM)
O=C(/C=C/c1ccc(Cl)cc1)c1cc(Cl)sc1Cl | 70 µg/mL (≈ 220 µM)
COc1ccc(/C=C/C(=O)c2ccc(N3CCNCC3)cc2)cc1 | 50 µg/mL (≈ 155 µM)
O=C(/C=C/c1cccc([N+](=O)[O-])c1)c1cc(Cl)sc1Cl | 50 µg/mL (≈ 152 µM)
COc1cc(/C=C/C(=O)c2ccc(N3CCNCC3)cc2)cc(OC)c1OC | 75 µg/mL (≈ 196 µM)
COc1ccc(/C=C/C(=O)c2cc(Cl)sc2Cl)cc1 | 18.2 µg/mL (≈ 58 µM)

system: Staphylococcus aureus; assay: Antibacterial activity against Staphylococcus aureus 209p at 250 ug/ml after 48 hrs by agar well diffusion technique; assay type: functional; conditions: read-out: IZ; in short: as §1

Compound | zone of inhibition at 250 µg/mL
Cc1ccc(/C=C/C(=O)c2cc(Cl)sc2Cl)cc1 | 12 mm
O=C(/C=C/c1ccccc1)c1cc(Cl)sc1Cl | 18 mm
O=C(/C=C/c1ccc(Cl)cc1)c1ccc(N2CCNCC2)cc1 | 18 mm
O=C(/C=C/c1ccc(Cl)cc1)c1cc(Cl)sc1Cl | 14 mm
COc1ccc(/C=C/C(=O)c2ccc(N3CCNCC3)cc2)cc1 | 24 mm
O=C(/C=C/c1cccc([N+](=O)[O-])c1)c1cc(Cl)sc1Cl | 24 mm
COc1cc(/C=C/C(=O)c2ccc(N3CCNCC3)cc2)cc(OC)c1OC | 6 mm
COc1ccc(/C=C/C(=O)c2cc(Cl)sc2Cl)cc1 | 14 mm

system: Nakaseomyces glabratus; assay: Antifungal activity against Candida glabrata HO3 at 250 ug/ml after 48 hrs by agar well diffusion technique; assay type: functional; conditions: read-out: IZ

Compound | zone of inhibition at 250 µg/mL
Cc1ccc(/C=C/C(=O)c2cc(Cl)sc2Cl)cc1 | 12 mm
O=C(/C=C/c1ccccc1)c1cc(Cl)sc1Cl | 26 mm
O=C(/C=C/c1ccc(Cl)cc1)c1ccc(N2CCNCC2)cc1 | 14 mm
OC(Cn1cncn1)(Cn1cncn1)c1ccc(F)cc1F [FLUCONAZOLE] | 29 mm
O=C(/C=C/c1ccc(Cl)cc1)c1cc(Cl)sc1Cl | 14 mm
COc1ccc(/C=C/C(=O)c2ccc(N3CCNCC3)cc2)cc1 | 18 mm
O=C(/C=C/c1cccc([N+](=O)[O-])c1)c1cc(Cl)sc1Cl | 14 mm
COc1cc(/C=C/C(=O)c2ccc(N3CCNCC3)cc2)cc(OC)c1OC | 9 mm
COc1ccc(/C=C/C(=O)c2cc(Cl)sc2Cl)cc1 | 18 mm

system: Candida albicans; assay: Antifungal activity against Candida albicans at 250 ug/ml after 48 hrs by agar well diffusion technique; assay type: functional; conditions: read-out: IZ

Compound | zone of inhibition at 250 µg/mL
Cc1ccc(/C=C/C(=O)c2cc(Cl)sc2Cl)cc1 | 16 mm
O=C(/C=C/c1ccccc1)c1cc(Cl)sc1Cl | 26 mm
O=C(/C=C/c1ccc(Cl)cc1)c1ccc(N2CCNCC2)cc1 | 18 mm
OC(Cn1cncn1)(Cn1cncn1)c1ccc(F)cc1F [FLUCONAZOLE] | 29 mm
O=C(/C=C/c1ccc(Cl)cc1)c1cc(Cl)sc1Cl | 24 mm
COc1ccc(/C=C/C(=O)c2ccc(N3CCNCC3)cc2)cc1 | 22 mm
O=C(/C=C/c1cccc([N+](=O)[O-])c1)c1cc(Cl)sc1Cl | 18 mm
COc1cc(/C=C/C(=O)c2ccc(N3CCNCC3)cc2)cc(OC)c1OC | 9 mm
COc1ccc(/C=C/C(=O)c2cc(Cl)sc2Cl)cc1 | 20 mm

system: Aspergillus fumigatus; assay: Antifungal activity against Aspergillus fumigatus at 250 ug/ml after 48 hrs by agar well diffusion technique; assay type: functional; conditions: read-out: IZ; in short: as §1

Compound | zone of inhibition at 250 µg/mL
Cc1ccc(/C=C/C(=O)c2cc(Cl)sc2Cl)cc1 | 6 mm
O=C(/C=C/c1ccccc1)c1cc(Cl)sc1Cl | 24 mm
O=C(/C=C/c1ccc(Cl)cc1)c1ccc(N2CCNCC2)cc1 | 12 mm
O=C(/C=C/c1ccc(Cl)cc1)c1cc(Cl)sc1Cl | 18 mm
COc1ccc(/C=C/C(=O)c2ccc(N3CCNCC3)cc2)cc1 | 18 mm
O=C(/C=C/c1cccc([N+](=O)[O-])c1)c1cc(Cl)sc1Cl | 16 mm
COc1cc(/C=C/C(=O)c2ccc(N3CCNCC3)cc2)cc(OC)c1OC | 12 mm
COc1ccc(/C=C/C(=O)c2cc(Cl)sc2Cl)cc1 | 22 mm

system: Escherichia coli; assay: Antibacterial activity against Escherichia coli ESS 2231 at 250 ug/ml after 48 hrs by agar well diffusion technique; assay type: functional; conditions: read-out: IZ; in short: as §1

Compound | zone of inhibition at 250 µg/mL
Cc1ccc(/C=C/C(=O)c2cc(Cl)sc2Cl)cc1 | 16 mm
O=C(/C=C/c1ccccc1)c1cc(Cl)sc1Cl | 20 mm
O=C(/C=C/c1ccc(Cl)cc1)c1ccc(N2CCNCC2)cc1 | 22 mm
O=C(/C=C/c1ccc(Cl)cc1)c1cc(Cl)sc1Cl | 16 mm
COc1ccc(/C=C/C(=O)c2ccc(N3CCNCC3)cc2)cc1 | 22 mm
O=C(/C=C/c1cccc([N+](=O)[O-])c1)c1cc(Cl)sc1Cl | 22 mm
COc1cc(/C=C/C(=O)c2ccc(N3CCNCC3)cc2)cc(OC)c1OC | 8 mm
COc1ccc(/C=C/C(=O)c2cc(Cl)sc2Cl)cc1 | 18 mm

system: Pichia kudriavzevii; assay: Antifungal activity against Candida krusei GO3 at 250 ug/ml after 48 hrs by agar well diffusion technique; assay type: functional; conditions: read-out: IZ

Compound | zone of inhibition at 250 µg/mL
Cc1ccc(/C=C/C(=O)c2cc(Cl)sc2Cl)cc1 | 10 mm
O=C(/C=C/c1ccccc1)c1cc(Cl)sc1Cl | 26 mm
O=C(/C=C/c1ccc(Cl)cc1)c1ccc(N2CCNCC2)cc1 | 20 mm
OC(Cn1cncn1)(Cn1cncn1)c1ccc(F)cc1F [FLUCONAZOLE] | 29 mm
O=C(/C=C/c1ccc(Cl)cc1)c1cc(Cl)sc1Cl | 22 mm
COc1ccc(/C=C/C(=O)c2ccc(N3CCNCC3)cc2)cc1 | 14 mm
O=C(/C=C/c1cccc([N+](=O)[O-])c1)c1cc(Cl)sc1Cl | 12 mm
COc1cc(/C=C/C(=O)c2ccc(N3CCNCC3)cc2)cc(OC)c1OC | 12 mm
COc1ccc(/C=C/C(=O)c2cc(Cl)sc2Cl)cc1 | 18 mm

system: Klebsiella pneumoniae; assay: Antibacterial activity against Klebsiella pneumoniae at 250 ug/ml after 48 hrs by agar well diffusion technique; assay type: functional; conditions: read-out: IZ; in short: as §1

Compound | zone of inhibition at 250 µg/mL
Cc1ccc(/C=C/C(=O)c2cc(Cl)sc2Cl)cc1 | 8 mm
O=C(/C=C/c1ccccc1)c1cc(Cl)sc1Cl | 18 mm
O=C(/C=C/c1ccc(Cl)cc1)c1ccc(N2CCNCC2)cc1 | 14 mm
O=C(/C=C/c1ccc(Cl)cc1)c1cc(Cl)sc1Cl | 8 mm
COc1ccc(/C=C/C(=O)c2ccc(N3CCNCC3)cc2)cc1 | 16 mm
O=C(/C=C/c1cccc([N+](=O)[O-])c1)c1cc(Cl)sc1Cl | 20 mm
COc1cc(/C=C/C(=O)c2ccc(N3CCNCC3)cc2)cc(OC)c1OC | 9 mm
COc1ccc(/C=C/C(=O)c2cc(Cl)sc2Cl)cc1 | 16 mm
